Tests used:
[1] = target: T1, Nitric oxide synthase, inducible (Mus musculus, UniProt P29477); conditions: raw264.7
T1 sequence (P29477 whole entry): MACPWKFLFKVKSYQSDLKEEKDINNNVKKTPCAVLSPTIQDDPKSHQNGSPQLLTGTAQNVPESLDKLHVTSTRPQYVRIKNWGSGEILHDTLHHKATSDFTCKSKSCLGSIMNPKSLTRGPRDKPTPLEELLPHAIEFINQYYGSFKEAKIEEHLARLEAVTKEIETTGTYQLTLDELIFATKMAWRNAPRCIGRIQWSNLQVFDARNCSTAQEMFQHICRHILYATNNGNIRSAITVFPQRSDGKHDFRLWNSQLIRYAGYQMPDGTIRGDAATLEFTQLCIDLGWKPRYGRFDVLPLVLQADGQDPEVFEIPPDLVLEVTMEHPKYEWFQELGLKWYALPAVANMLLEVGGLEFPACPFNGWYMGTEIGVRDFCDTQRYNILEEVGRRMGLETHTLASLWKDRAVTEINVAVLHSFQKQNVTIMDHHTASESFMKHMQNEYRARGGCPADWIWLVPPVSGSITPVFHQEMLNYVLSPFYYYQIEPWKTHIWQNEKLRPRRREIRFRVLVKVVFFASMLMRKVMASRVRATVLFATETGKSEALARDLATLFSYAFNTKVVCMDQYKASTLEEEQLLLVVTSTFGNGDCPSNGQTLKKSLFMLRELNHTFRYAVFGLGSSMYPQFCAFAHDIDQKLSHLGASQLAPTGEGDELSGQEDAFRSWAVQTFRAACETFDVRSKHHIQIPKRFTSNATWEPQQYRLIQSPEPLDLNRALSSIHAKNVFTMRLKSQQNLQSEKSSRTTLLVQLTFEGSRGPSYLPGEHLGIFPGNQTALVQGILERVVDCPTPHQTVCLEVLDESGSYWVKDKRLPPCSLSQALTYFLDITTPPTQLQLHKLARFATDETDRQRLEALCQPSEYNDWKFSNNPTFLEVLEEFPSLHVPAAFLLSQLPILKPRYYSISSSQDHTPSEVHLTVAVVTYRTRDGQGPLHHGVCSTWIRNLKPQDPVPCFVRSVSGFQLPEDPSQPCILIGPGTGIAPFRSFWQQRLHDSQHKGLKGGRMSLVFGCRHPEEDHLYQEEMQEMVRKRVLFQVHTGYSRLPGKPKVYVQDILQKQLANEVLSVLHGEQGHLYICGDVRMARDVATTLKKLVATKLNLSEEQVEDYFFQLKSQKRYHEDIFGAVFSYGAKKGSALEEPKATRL

[2] = target: T2, Nitric oxide synthase, inducible (Mus musculus) (UniProt P29477); assay: Inhibition of iNOS in mouse RAW264.7 cells assessed as anti-inflammatory activity by measuring inhibition of LPS-induced nitric oxide production at 100 uM after 24 hrs; type: cell-based
T2 sequence (whole entry): T1 sequence (P29477 whole entry)
Procedure, shortened: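 RAW 264.7 murine macrophages grown to confluence over 24 h, then held 4 h in serum-free DMEM. Compounds or vehicle (0.1% DMSO) were added with or without LPS (200 ng/mL) for 24 h. Supernatant nitrite was measured by Griess reagent, 10 min at room temperature, A550, against a sodium nitrite standard curve. Results are % inhibition versus vehicle plus LPS; Emax is taken at 100 μM; mean ± SE.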

Row | Compound | IC50 [1] [µM] | Emax [2] [%]
1 | O=C(O)[C@H]1[C@H]2C=C[C@@H]3[C@@H]1C[C@H]1[C@H](CCCc4ccc5c(c4)OCO5)[C@@H]2[C@@H]31 (relative stereo) | 58.2 | 77.9
2 | O=C(O)/C=C/[C@H]1[C@@H]2C=C[C@@H]3[C@H]1C[C@H]1[C@H](CCCCCc4ccc5c(c4)OCO5)[C@H]2[C@@H]31 (relative stereo) | 39.6 | 91.4
3 | CC(C)CNC(=O)[C@H]1[C@H]2C=C[C@@H]3[C@@H]1C[C@H]1[C@H](CCCc4ccc5c(c4)OCO5)[C@@H]2[C@@H]31 (relative stereo) | 16.4 | 72.1
4 | COc1cc([C@@H]2O[C@@H](c3cc(OC)c4c(c3)OCO4)[C@H](C)[C@H]2C)cc(OC)c1OC (relative stereo) | 49 | 63.4
5 | COc1cc([C@@H]2O[C@@H](c3cc(OC)c4c(c3)OCO4)[C@H](C)[C@H]2C)cc2c1OCO2 (relative stereo) | 52.5 | 65.6
6 | COc1cc([C@@H]2O[C@@H](c3cc(OC)c4c(c3)OCO4)[C@H](C)[C@H]2C)cc(O)c1OC (relative stereo) [BEILSCHMINOL A] | 51.5 | 86.6
7 | CC(C)CNC(=O)[C@@H]1C=C[C@@H]2C[C@H]3[C@H](Cc4ccc5c(c4)OCO5)[C@H]4C=C[C@@H]1[C@@H]2[C@H]43 (relative stereo) [ENDIANDRAMIDE A] | 9.59 | 97.3
8 | O=C(O)[C@@H]1C=C[C@@H]2C[C@H]3[C@H](CCCc4ccc5c(c4)OCO5)[C@H]4C=C[C@@H]1[C@@H]2[C@H]43 (relative stereo) [TSANGIBEILIN A] | 49.6 | 96.9
9 | O=C(O)[C@@H]1C=C[C@@H]2C[C@H]3[C@H](Cc4ccc5c(c4)OCO5)[C@H]4C=C[C@@H]1[C@@H]2[C@H]43 (relative stereo) [TSANGIBEILIN B] | 42.3 | 96.1
10 | N=C(NCCC[C@H](N)C(=O)O)N[N+](=O)[O-] [NITROARGININE] | 152 | 43.7
11 | N=C(N)NN [PIMAGEDINE] | 26.5 | –
12 | COc1cc(C(=O)O[C@@H](c2cc(OC)c(OC)c(OC)c2)[C@H](C)C(C)=O)cc(OC)c1OC [TSANGIN C] | 51.4 | 85.5
